{"source": "ChEMBL document CHEMBL4699605", "about": "“Synthesis and biological evaluation of novel flexible nucleoside analogues that inhibit flavivirus replication in vitro” (Bioorg Med Chem, 2020)", "key": {"[1]": {"assay": "Inhibition of Dengue virus 2'-O methyltransferase incubated for 15 mins followed by [methyl-3-H]-AdoMet addition and measured after 30 mins by microbeta counter method", "outline": "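DENV-3 2′-O-MTase (0.5 µM) in 40 mM Tris-HCl pH 7.5 and 5 mM DTT with 1 µM capped RNA GpppAC5 and 10 µM AdoMet containing [3H]AdoMet, 30 °C for 30 min. Stopped by 20-fold dilution in ice-cold 100 µM AdoHcy. RNA captured on DEAE filter, washed, and transferred radioactivity counted. Inhibitor serially diluted, points in triplicate; IC50 from logistic dose-response fit with slope factor.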"}, "[2]": {"assay": "Inhibition of Dengue virus N-7 methyltransferase incubated for 15 mins followed by [methyl-3-H]-AdoMet addition and measured after 15 mins by microbeta counter method"}, "dengue virus type 2": {"tested_on": "dengue virus type 2", "assay": "Antiviral activity against DENV-2 infected in African green monkey Vero cells assessed as virus titer reduction incubated for 48 hrs by plaque assay", "format": "functional, organism-based"}}}
{"smiles": "Nc1ncnc2c1ncn2[C@@H]1O[C@H](C[C@@H](N)CC[C@H](N)C(=O)O)[C@@H](O)[C@H]1O", "note": "[SINEFUNGIN]", "values": [{"measurement": "IC50", "setting": "[1]", "result": 41, "unit": "nM"}, {"measurement": "IC50", "setting": "[2]", "result": 30, "unit": "nM"}]}
{"smiles": "C#C[C@@]1(O)[C@H](O)[C@@H](CO)O[C@H]1n1ccc2c(N)ncnc21", "values": [{"measurement": "EC50", "setting": "dengue virus type 2", "result": 640, "unit": "nM"}]}
